mIAP activ: increases mouse intestinal alkaline phosphatase activity | muIAP, CDP-Star luminescence, 30 min; hits give high values; 1 = vehicle-only enzyme signal, 0 = enzyme-free wells | activation factor at 10 µM | actives 0.24% (n = 330,000) | AID 2805;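 active = activation factor of at least 2 at 20 µM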
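System: Mouse IAP enzyme | Also added: CDP-Star substrate | Dosing: Compounds dispensed in DMSO | Schedule: 30 min enzyme-substrate-compound incubation at room temperature | Technique: Chemiluminescence readout | Control set: DMSO-only wells and no-enzyme negative control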
hIAP activ: human IAP activation; P09923; purified human IAP, CDP-Star luminescence, 30 min; hits give high values; 1 = vehicle-only enzyme, 0 = enzyme-free background; AID 2524; activation factor at 10 µM; actives 0.16% (n = 330,000);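 active = activation factor of the enzyme at least 2-fold when tested at 20 µM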
Target sequence (P09923 whole entry, looked up): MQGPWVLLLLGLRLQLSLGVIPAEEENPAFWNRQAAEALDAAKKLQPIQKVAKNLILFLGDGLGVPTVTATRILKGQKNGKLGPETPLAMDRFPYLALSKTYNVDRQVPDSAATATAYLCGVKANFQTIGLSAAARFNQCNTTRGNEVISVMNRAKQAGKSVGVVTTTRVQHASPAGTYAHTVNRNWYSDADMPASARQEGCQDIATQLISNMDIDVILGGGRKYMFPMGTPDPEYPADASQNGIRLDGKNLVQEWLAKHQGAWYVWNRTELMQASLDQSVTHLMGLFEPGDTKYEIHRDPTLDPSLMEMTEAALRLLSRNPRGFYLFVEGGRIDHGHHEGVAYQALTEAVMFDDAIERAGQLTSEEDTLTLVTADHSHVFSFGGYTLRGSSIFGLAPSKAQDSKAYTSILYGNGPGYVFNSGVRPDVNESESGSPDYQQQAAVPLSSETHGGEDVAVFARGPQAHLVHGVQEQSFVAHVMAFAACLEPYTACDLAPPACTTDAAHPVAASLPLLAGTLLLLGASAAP
hIAP inh: human IAP inhibition. purified IAP, CDP-Star luminescence, 30 min. P09923. actives 0.12% (n = 330,000). AID 2544. inhibition, % at 10 µM;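 active = inhibition reaching a set limit with compound at 10 µM in the primary screen, cut at about 35% in these data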
bIAP act: intestinal alkaline phosphatase (bovine) activation | activation factor at 20 µM | actives 0.17% (n = 200,000) | purified bovine IAP, CDP-star luminescence, 30 min; hits give high values; fold of DMSO-control signal, blank-subtracted;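 active = activation factor of 2 or more at 20 µM, a signal rise over negative controls twice the positive control's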
mIAP inh: blocks mouse intestinal alkaline phosphatase. purified mouse IAP, CDP-Star luminescence, 30 min. inhibition, % at 10 µM. actives 0.2% (n = 330,000). AID 2806;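 active = inhibition of at least 40% at 10 µM in the primary screen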
bIAP inh: intestinal alkaline phosphatase (bovine) inhibition | purified bovine IAP, CDP-star luminescence, 30 min | inhibition, % at 20 µM | 190,000 tested, under 10 active | AID 1019;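 active = over 50% inhibition of intestinal alkaline phosphatase at 20 µM in the single-dose screen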
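System: Purified bovine intestinal alkaline phosphatase (IAP) enzyme | Input: IAP diluted 1/65,000,000 in the well | Also added: CDP-star chemiluminescent phosphatase substrate, 30 µM final | Dosing: 20 µM single dose | Times: Enzyme reaction for 30 min at room temperature | Detection: Luminescence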
Each line names hits and unclear results; the compound was inactive in the other large screens. Compounds with a hit are over-represented: about 0.77% of the library has one in this group of screens.

O=C(Nc1ccccc1)Nc1ccc(-n2ccc(C(F)(F)F)n2)cc1	mIAP activ 2.4 (no result: bIAP act, bIAP inh)
CCOc1ccc(S(=O)(=O)NN)cc1	bIAP act 2
CCC(=O)c1ccc(OCC(=O)OCC(=O)NC2CCCCCCC2)cc1	none (no result: bIAP act, bIAP inh)
CSc1ccc(/C=N/Nc2nc(C)cc(=O)[nH]2)cc1	none
COc1cccc(NC(=S)NC2CC3CCCC(C2)N3C2CCCC2)c1 (configuration not stated)	none
Cc1noc(C)c1C(=O)Nc1ccc(S(=O)(=O)N2CCC(C)CC2)cc1	mIAP inh 50.6 (no result: bIAP act, bIAP inh)
O=C(CN1C(=O)NC(c2ccccc2)(c2ccccc2)C1=O)N1CCOCC1	none (no result: bIAP act, bIAP inh)
Cc1cc(C(=O)C(=O)O)c(C)n1-c1ccc(Cl)c(Cl)c1	bIAP act 2.5
Cc1nc2cc(NCc3nc4ccccc4n3Cc3ccccc3)ccc2n1C	none
COc1ccc(CNC(=O)NCc2ccc(OC)c(OC)c2)cc1OC	none
COc1cccc(CN(C(=O)c2ccccc2Br)C2CCS(=O)(=O)C2)c1 (configuration not stated)	none (no result: bIAP act, bIAP inh)
Cc1ccc(-n2nnnc2SCC(=O)Nc2ccc(N3CCN(C)CC3)cc2)c(C)c1	none (no result: bIAP act, bIAP inh)
COc1ccc(OC)c(NC(=S)NCCC(c2ccccc2)c2ccccc2)c1	mIAP activ 2.59 (no result: bIAP act, bIAP inh)
CC(c1ccccc1)N1CCn2c(nc3cc(NC(=O)c4cccs4)ccc32)C1 (configuration not stated)	none
COc1ccc(Cl)cc1NC(=S)NCCSc1ccc(C)cc1	mIAP activ 2.6
COc1ccc(C2=NOC(Cn3nc(-c4ccccc4)cc3C(=O)NCc3cccc(C(F)(F)F)c3)C2)cc1 (configuration not stated)	mIAP activ 3.24 (no result: bIAP act, bIAP inh)
Cc1csc(NC(=O)CSc2nncn2C)n1	none
S=C(Nc1ccc(Cl)cc1)NC1CC2CCCC(C1)N2C1CC1 (configuration not stated)	mIAP activ 2.64
O=C(CSc1nnc(-c2ccco2)o1)c1ccc(F)c(F)c1	none
Cc1cccc(NS(=O)(=O)c2cnc[nH]2)c1	bIAP act 2
COc1ccc(Br)cc1/C=N/N1C(=O)CSC1=S	none (no result: bIAP act, bIAP inh)
CC1CC(C)(C)NC(=S)N1CCC(=O)NCCc1ccc(Cl)cc1 (configuration not stated)	none
N#Cc1ccc(/C=N/NC(=S)Nc2ccc(S(=O)(=O)N3CCOCC3)cc2)cc1	none (no result: bIAP act, bIAP inh)
COc1ccc(-n2cc(CNCCc3cnc[nH]3)c(-c3cccc(F)c3)n2)cc1	bIAP act 2.9
O=C(NC1CCCC1)c1cc(-c2ccc(Cl)cc2Cl)on1	none (no result: bIAP act, bIAP inh)
O=C(CSc1nc2ccccc2c(=O)n1Cc1ccco1)NCc1ccco1	none
C#CCOCCOCCOCCNc1nc(N2CCN(C(=O)[C@H](CCC(=O)O)n3cc(CN)nn3)CC2)nc(N2CCN(C(=O)[C@H](CCCCN)n3cc([C@@H](N)CC(N)=O)nn3)CC2)n1	none (no result: bIAP act, bIAP inh)
O=C(Cn1nc(-c2ccccc2)ccc1=O)N1CCCCC1	none (no result: bIAP act, bIAP inh)
O=C(/C=C/c1ccc([N+](=O)[O-])cc1)NCc1cccs1	bIAP act 4.9
OCc1nc2ccccc2n1CCCOc1ccc(Br)cc1	bIAP act 2.9
Cc1cc(C)cc(OCC(=O)Nc2ccccc2N2CCCCC2)c1	none
O=C(Cn1c(COc2ccccc2)nc2ccccc21)Nc1cccc(Cl)c1	none
COc1cc(/C=c2\s/c(=C(/C#N)C(=O)N3CCCC3)n(-c3ccccc3)c2=O)ccc1O	mIAP inh 42 (no result: bIAP inh)
CCCCNc1nc2ccccc2[nH]1	bIAP act 3.1
COc1ccc2[nH]c3c(c2c1)CCN1C(=O)C(CC(=O)NC/C=C(\C)CCC=C(C)C)C[C@H](C(=O)N2CCCCC2)[C@@]31C (some centres not stated)	mIAP activ 2 (no result: hIAP activ, hIAP inh, bIAP act, bIAP inh)
CC1CCCC(C)N1C(=C(Cl)Cl)C(=C1SCCS1)[N+](=O)[O-] (configuration not stated)	none
CCOc1ccc(OCCOC(=O)C2CCN(S(=O)(=O)c3ccc(C)c(C)c3)CC2)cc1	none (no result: bIAP act, bIAP inh)
CC1CCCCN1C(=O)CSc1nnc(Cc2ccccc2)n1C (configuration not stated)	bIAP act 2.1
CC1Cc2ccccc2N1C(=O)CSc1nnc(Cc2ccccc2)n1CCc1ccccc1 (configuration not stated)	bIAP act 5.4 (no result: mIAP activ, hIAP activ, hIAP inh, mIAP inh)
COc1ccc(C2=NOC(Cn3nc(-c4ccccc4)cc3C(=O)NCc3ccc(C)cc3)C2)cc1 (configuration not stated)	mIAP activ 3.31 (no result: bIAP act, bIAP inh)
Cc1cccc(C)c1NC(=O)NC1CC2CCC(C1)N2Cc1cccs1 (configuration not stated)	none
COC(=O)c1ccccc1N1C(=O)C2C(C1=O)[C@H]1C=C[C@@H]2C1 (some centres not stated)	mIAP inh 50
COc1ccc(/C(C)=N/Nc2ccc(C(=O)O)cc2)cc1OC	hIAP activ 2.07
N#C/C(N=Nc1ccccc1O)=N\Nc1ccccc1O	none (no result: bIAP act, bIAP inh)
Cn1nc(CC(=O)NC2CCCCCCCCCCC2)c2ccccc2c1=O	bIAP act 2.3
Cc1c(CCOC(=O)C23CC4CC(CC(C)(C4)C2)C3)sc[n+]1CC(=O)c1ccccc1	mIAP inh 43
CCC(=O)Nc1cccc(-c2nnc(-c3cccc(NC(=O)CC)c3)o2)c1	mIAP inh 43.9
COc1cccc(NC(=O)C2CC2(c2cccc(OC)c2)c2cccc(OC)c2)c1 (configuration not stated)	mIAP activ 2.23
S=C(NCc1cccc(Cl)c1)NC1CCCCC1	mIAP activ 2.47
Cc1nc2cc(NC(=O)Nc3ccc(Br)cc3)ccc2o1	mIAP activ 2
CCOC(=O)c1cc(-c2ccccc2)nn1CC1CC(c2ccc(OC)cc2)=NO1 (configuration not stated)	none (no result: bIAP act, bIAP inh)
CCCc1ccc(C(C)NC(=S)NCc2ccc(F)cc2)cc1 (configuration not stated)	mIAP activ 2.96 (no result: bIAP act, bIAP inh)
O=C(NCc1nnc(SCC(=O)N2CCOCC2)o1)c1ccccc1F	none
Cc1c(C(=O)Nc2ccccc2[N+](=O)[O-])csc1-c1ccccc1	bIAP act 3.7
S=C(NCc1cccs1)Nc1cc(Cl)cc(Cl)c1	mIAP activ 4 (no result: bIAP act, bIAP inh)
CCNC(=O)COC(=O)c1ccc(-c2nc3ccccc3s2)s1	none
Cc1nn(Cc2ccc(F)cc2)c(C)c1NC(=O)C1c2ccccc2Oc2ccccc21	mIAP activ 2.9
Cc1ccc(C(=O)C(C)OC(=O)CCN=C2NS(=O)(=O)c3ccccc32)cc1 (configuration not stated)	none (no result: bIAP act, bIAP inh)
COc1ccc(/C=N/Nc2cc(=O)n(C)c(=O)n2C)cc1OC	bIAP act 2
CCOC(=O)c1ccc(NC(=O)NCc2ccccc2OC)cc1	mIAP activ 2.4
CCc1ccc(OCC(=O)N/N=C(\C)c2ccc(-n3ccnc3)cc2)cc1	bIAP act 2
COc1ccc(-n2cc(CNCCc3ncc(C)[nH]3)c(-c3ccccc3Cl)n2)cc1	bIAP act 2.4
C[C@@H]1O[C@@H](Oc2c(-c3cc(O)c(O)c(O)c3)oc3cc(O)cc(O)c3c2=O)[C@H](O)[C@H](O)[C@H]1O	none

From PubChem BioAssay
